{
  "source": "ChEMBL document CHEMBL2384907",
  "about": "“Identification of substituted pyrimido[5,4-b]indoles as selective Toll-like receptor 4 ligands” (J Med Chem, 2013)",
  "type_in_all_cases": "cell-based",
  "key": {"[1]": {"target": "Toll-like receptor 5 (Homo sapiens) (UniProt O60602)", "sequence (O60602 whole entry)": "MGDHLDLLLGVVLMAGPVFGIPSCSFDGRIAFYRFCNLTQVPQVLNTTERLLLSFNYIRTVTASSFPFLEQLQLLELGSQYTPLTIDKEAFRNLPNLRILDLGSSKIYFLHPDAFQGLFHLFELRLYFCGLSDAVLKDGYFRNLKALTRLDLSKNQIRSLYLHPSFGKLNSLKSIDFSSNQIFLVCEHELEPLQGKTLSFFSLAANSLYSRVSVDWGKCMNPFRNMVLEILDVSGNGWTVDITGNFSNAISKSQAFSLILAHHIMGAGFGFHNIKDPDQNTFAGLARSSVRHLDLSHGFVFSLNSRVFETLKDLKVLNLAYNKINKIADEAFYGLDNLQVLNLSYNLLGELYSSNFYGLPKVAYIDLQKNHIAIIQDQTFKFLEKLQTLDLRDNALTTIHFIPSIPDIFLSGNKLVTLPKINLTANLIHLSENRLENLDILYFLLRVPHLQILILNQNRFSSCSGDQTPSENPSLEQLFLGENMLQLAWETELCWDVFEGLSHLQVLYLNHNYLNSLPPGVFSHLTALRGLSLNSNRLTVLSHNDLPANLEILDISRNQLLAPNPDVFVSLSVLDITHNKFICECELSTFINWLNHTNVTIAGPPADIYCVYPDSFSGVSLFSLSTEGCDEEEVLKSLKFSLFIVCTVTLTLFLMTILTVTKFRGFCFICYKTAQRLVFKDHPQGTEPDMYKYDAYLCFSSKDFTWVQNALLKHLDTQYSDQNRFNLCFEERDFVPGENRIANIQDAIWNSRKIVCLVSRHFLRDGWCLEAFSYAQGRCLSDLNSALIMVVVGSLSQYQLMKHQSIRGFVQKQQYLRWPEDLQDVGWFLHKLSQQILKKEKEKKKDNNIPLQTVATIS", "assay": "Activation of human TLR5 transfected in HEK293 cells at 10 uM after 20 to 24 hrs by SEAP assay"}, "[2]": {"target": "Toll-like receptor 4 (Homo sapiens) (UniProt O00206)", "sequence (O00206 whole entry)": "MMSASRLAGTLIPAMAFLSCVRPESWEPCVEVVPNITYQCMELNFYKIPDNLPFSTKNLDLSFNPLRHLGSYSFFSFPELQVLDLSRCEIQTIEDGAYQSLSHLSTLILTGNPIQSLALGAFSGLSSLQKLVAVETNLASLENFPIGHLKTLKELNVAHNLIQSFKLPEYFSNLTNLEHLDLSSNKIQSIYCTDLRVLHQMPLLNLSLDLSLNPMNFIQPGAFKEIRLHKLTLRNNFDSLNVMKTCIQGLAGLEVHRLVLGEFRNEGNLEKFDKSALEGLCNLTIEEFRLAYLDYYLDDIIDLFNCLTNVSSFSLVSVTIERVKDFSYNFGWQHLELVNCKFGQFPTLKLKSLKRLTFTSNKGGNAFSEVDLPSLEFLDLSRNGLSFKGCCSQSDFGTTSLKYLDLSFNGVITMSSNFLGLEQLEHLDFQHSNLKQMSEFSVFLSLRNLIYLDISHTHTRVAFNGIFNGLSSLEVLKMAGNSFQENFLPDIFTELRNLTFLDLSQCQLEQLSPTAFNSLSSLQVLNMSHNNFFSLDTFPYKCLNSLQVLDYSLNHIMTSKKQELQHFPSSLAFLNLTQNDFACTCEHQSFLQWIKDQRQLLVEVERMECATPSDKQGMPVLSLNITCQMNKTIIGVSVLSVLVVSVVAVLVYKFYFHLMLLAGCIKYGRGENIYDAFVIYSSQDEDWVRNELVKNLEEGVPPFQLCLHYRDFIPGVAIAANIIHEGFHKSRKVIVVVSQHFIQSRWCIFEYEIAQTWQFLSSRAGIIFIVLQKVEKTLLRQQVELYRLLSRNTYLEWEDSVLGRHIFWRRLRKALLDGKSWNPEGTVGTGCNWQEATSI", "assay": "Activation of TLR4 in human PBMC cells assessed as AUC of IL8 release at 10 uM after 18 hrs by ELISA relative to N-cyclohexyl-2-(4-oxo-3-phenyl-4,5-dihydro-3H-pyrimido[5,4-b]indol-2-ylthio)acetamide", "summary_of_the_method": "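Human PBMC from buffy coats, 1 × 10^6/mL in complete RPMI, 18 h at 37 °C, 5% CO2 with compound at 10 μM; IL-8 in supernatant by ELISA, normalized to reference hit set at 100. LPS 10 ng/mL positive control.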"}, "[3]": {"target": "T1, Toll-like receptor 8 (Homo sapiens) (UniProt Q9NR97)", "T1 sequence (whole entry)": "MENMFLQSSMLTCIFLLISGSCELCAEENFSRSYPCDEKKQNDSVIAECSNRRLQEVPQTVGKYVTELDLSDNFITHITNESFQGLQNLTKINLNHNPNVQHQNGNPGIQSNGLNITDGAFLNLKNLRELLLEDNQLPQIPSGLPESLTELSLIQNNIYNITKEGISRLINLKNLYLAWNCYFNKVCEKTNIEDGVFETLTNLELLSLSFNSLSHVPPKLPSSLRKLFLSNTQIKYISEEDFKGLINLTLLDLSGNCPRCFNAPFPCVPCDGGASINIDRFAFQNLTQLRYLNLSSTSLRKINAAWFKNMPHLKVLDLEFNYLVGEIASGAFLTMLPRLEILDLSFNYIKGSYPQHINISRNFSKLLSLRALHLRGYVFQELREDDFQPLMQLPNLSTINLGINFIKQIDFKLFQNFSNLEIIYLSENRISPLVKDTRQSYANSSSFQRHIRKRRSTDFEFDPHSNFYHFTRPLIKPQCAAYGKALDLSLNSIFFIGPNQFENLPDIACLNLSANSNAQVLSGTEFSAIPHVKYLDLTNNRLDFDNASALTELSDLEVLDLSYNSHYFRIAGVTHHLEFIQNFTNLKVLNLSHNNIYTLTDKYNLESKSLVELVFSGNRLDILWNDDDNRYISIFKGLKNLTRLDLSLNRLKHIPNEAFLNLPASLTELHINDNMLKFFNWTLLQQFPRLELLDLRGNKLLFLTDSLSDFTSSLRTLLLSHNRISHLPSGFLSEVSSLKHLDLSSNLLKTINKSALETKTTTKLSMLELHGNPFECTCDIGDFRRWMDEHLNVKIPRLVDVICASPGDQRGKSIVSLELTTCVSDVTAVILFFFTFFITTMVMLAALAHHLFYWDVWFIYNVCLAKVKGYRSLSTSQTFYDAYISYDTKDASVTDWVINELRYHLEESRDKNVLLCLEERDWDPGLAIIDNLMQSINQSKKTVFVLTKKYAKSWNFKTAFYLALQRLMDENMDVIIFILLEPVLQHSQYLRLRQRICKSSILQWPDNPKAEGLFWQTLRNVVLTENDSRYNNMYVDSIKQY", "assay": "Activation of human TLR8 transfected in HEK293 cells at 10 uM after 20 to 24 hrs by SEAP assay"}, "[4]": {"target": "T2, Toll-like receptor 4 (Mus musculus) (UniProt Q9QUK6)", "T2 sequence (whole entry)": "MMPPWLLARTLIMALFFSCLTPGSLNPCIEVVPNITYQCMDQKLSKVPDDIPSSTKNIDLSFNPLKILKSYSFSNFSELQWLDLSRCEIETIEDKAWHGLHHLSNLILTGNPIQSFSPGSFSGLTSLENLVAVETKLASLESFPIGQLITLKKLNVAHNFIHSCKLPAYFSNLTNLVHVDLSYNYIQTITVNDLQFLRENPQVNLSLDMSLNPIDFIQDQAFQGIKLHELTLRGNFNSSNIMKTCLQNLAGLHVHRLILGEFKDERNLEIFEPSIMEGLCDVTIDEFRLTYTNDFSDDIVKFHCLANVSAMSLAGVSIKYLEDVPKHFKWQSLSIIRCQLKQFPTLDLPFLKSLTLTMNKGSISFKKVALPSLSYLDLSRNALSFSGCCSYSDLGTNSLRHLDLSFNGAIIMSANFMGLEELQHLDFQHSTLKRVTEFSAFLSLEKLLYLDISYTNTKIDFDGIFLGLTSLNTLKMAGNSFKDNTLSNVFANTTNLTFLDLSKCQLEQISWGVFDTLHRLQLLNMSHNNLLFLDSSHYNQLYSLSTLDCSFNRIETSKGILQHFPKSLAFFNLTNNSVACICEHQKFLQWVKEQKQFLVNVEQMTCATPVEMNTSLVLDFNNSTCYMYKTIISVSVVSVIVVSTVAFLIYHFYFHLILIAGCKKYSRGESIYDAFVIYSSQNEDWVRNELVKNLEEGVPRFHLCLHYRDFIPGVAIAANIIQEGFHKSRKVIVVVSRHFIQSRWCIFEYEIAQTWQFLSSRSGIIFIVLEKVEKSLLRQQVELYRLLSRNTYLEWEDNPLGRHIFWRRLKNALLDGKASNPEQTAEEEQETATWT", "assay": "Activation of TLR4-mediated type 1 IFN release in C57BL/6 mouse BMDC cells after overnight incubation by luciferase reporter gene assay", "summary_of_the_method": "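Wild-type BMDC incubated overnight with graded concentrations (0.5% DMSO vehicle); 50 μL supernatant put on L929-ISRE luciferase reporter cells (5 × 10^4/well, DMEM-10) for 6 h; luciferase read, quantified against mouse IFN-β standard. Mean ± SEM of triplicates, two independent experiments.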"}},
  "note": "Active and inactive are the calls of the source. The rule behind the calls is not given here.",
  "data": [
    {"smiles": "O=C(CSc1nc2c([nH]c3ccccc32)c(=O)n1-c1ccccc1)NC1CCCCC1", "values": [
      {"measurement": "Activity", "setting": "[1]", "value": "inactive"},
      {"measurement": "Activity", "setting": "[2]", "value": 100, "unit": "%"},
      {"measurement": "Activity", "setting": "[3]", "value": "inactive"},
      {"measurement": "Activity", "setting": "[4]", "value": "Dose-dependent effect"}
    ]}
  ]
}
